Published values collected from several papers.
CNR1: Cannabinoid receptor 1 (CNR1, Homo sapiens, UniProt P21554)
Fatty acid-binding protein, intestinal T55A: Fatty acid-binding protein, intestinal (Homo sapiens, UniProt P12104, T55A)
Oprm1: Mu-type opioid receptor (Oprm1, Mus musculus, UniProt P42866)

Compound | target | test | setting | quantity | value
CC(C)(NC(=O)c1nn(CCCCCF)c2ccccc12)c1cccc(C(N)=O)c1 | CNR1 | ligand displacement, radioligand | cell membranes | Ki | 68 nM
Cc1oc(-c2ccccc2)nc1CCOc1cccc2c1ccn2CCC(=O)O | Fatty acid-binding protein, intestinal T55A | ligand displacement, fluorescence | – | Kd | 31900 nM
CC(C)[C@@H](CN1CCc2ccccc2C1)NC(=O)Cc1c[nH]c2ccccc12 | Oprm1 | ligand displacement, radioligand | – | Ki | 1240 nM
CCCCCc1ccccc1C/C=C\C/C=C\C/C=C\CCCC(=O)N[C@H](C)CO | CNR1 | β-arrestin recruitment, agonist | – | EC50 | 3440 nM
CCCCC1CNC2CCc3ccc(OC)cc3C12 (racemic) | Sigma non-opioid intracellular receptor 1 (SIGMAR1, Homo sapiens, UniProt Q99720) | ligand displacement, radioligand | – | Ki | 0.81 nM
CC(C)[C@@H](CN1CCc2ccccc2C1)NC(=O)c1cccc(-c2cccc(O)c2)c1 | Oprm1 | ligand displacement, radioligand | – | Ki | 1210 nM
CC[C@H](C)[C@H](NC(=O)[C@H](CCC(=O)O)NC(=O)[C@H](C)NC(=O)[C@H](CCCCN)NC(=O)[C@H](CC(C)C)NC(=O)[C@@H](NC(=O)[C@H](CCC(=O)O)NC(=O)[C@@H](NC(=O)[C@H](CCC(=O)O)NC(=O)[C@H](CC(=O)O)NC(=O)[C@H](C)NC(=O)[C@@H](NC(=O)[C@@H](NC(=O)[C@H](C)NC(=O)[C@H](C)NC(=O)CCNC(=O)[C@@H](N)CCCCNC(=O)CCCC[C@@H]1SC[C@@H]2NC(=O)N[C@@H]21)C(C)C)[C@@H](C)O)[C@@H](C)O)C(C)C)C(=O)N[C@@H](CO)C(=O)N[C@@H](CCCCN)C(=O)N[C@@H](C)C(=O)N[C@H](C(=O)N[C@@H](CCCCN)C(=O)N[C@@H](CCC(N)=O)C(=O)N[C@H](C(=O)N[C@@H](CCC(N)=O)C(=O)N[C@@H](CCC(=O)O)C(=O)N[C@@H](CCC(=O)O)C(=O)N[C@@H](CC(=O)O)C(=O)N1CCC[C@H]1C(=O)N[C@@H](CC(N)=O)C(N)=O)C(C)C)C(C)C | Myc proto-oncogene protein (MYC, Homo sapiens, UniProt P01106) | binding, BLI | – | Kd | 4600 nM
CCCCC/C=C\[C@H](C)/C=C\C/C=C\Cc1ccccc1CCCC(=O)N[C@H](C)CO | CNR1 | β-arrestin recruitment, agonist | – | EC50 | 1960 nM
CC[C@H](C)[C@@H](C(=O)N1CCC[C@H]1c1nccs1)N(C)C(=O)[C@H](CC(C)C)N(C)C(=O)[C@H](Cc1ccc(OC)cc1)N(C)C(=O)/C=C(\C)OC | CNR1 | ligand displacement, radioligand | – | IC50 | 16600 nM
COc1cc2c(cc1OC)CN(CCc1ccc(NC(=O)c3cccc4c(=O)c5cccc(OC)c5[nH]c34)cc1)CC2 | Histamine H4 receptor (HRH4, Homo sapiens, UniProt Q9H3N8) | cell-free assay | – | Ki | > 10000 nM
CC(C)(C#N)CCCn1nc(C(=O)NC(C)(C)c2cccc(C(N)=O)c2)c2ccccc21 | CNR1 | ligand displacement, radioligand | cell membranes | Ki | 250 nM
COc1cc2c3c(c1OC)-c1c(OC)ccc(Cl)c1CC3N(C)CC2 (racemic) | 5-hydroxytryptamine receptor 2A (HTR2A, Homo sapiens, UniProt P28223) | cell-free assay, radioligand | – | Ki | 893 nM
CC(C)(NC(=O)c1nn(CC2CCCC2)c2ccccc12)c1cccc(C(N)=O)c1 | CNR1 | ligand displacement, radioligand | cell membranes | Ki | 130 nM
O=C(O)Cn1c(=O)n(Cc2ccc(Br)cc2F)c(=O)c2ccc(Cl)cc21 | Fatty acid-binding protein, intestinal T55A | ligand displacement, fluorescence | – | Kd | 2680 nM
CCCCC/C=C\C/C=C\C/C=C\Cc1ccccc1CCCC(=O)N[C@H](C)CO | CNR1 | β-arrestin recruitment, agonist | – | EC50 | 607 nM
CC(C)(NC(=O)c1nn(CCCCC#N)c2ccccc12)c1cccc(C(N)=O)c1 | CNR1 | ligand displacement, radioligand | cell membranes | Ki | 460 nM
